Results published in ChEMBL document CHEMBL3616441, “Discovery of a Selective and CNS Penetrant Negative Allosteric Modulator of Metabotropic Glutamate Receptor Subtype 3 with Antidepressant and Anxiolytic Activity in Rodents” (J Med Chem, 2015).
pEC50, pIC50: −log10 of the molar value. Activity calls are given as the source filed them. The calls are words filed in the database; no cut-off is given here.

These compounds were tested against Metabotropic glutamate receptor 5 (Rattus norvegicus) (UniProt P31424) (assay: Positive allosteric modulation of rat mGlu5 receptor assessed as calcium mobilization by cell based fluorescence assay).
Assay type: functional

Sequence of Metabotropic glutamate receptor 5 (Rattus norvegicus) (P31424 21-1203 limits assumed): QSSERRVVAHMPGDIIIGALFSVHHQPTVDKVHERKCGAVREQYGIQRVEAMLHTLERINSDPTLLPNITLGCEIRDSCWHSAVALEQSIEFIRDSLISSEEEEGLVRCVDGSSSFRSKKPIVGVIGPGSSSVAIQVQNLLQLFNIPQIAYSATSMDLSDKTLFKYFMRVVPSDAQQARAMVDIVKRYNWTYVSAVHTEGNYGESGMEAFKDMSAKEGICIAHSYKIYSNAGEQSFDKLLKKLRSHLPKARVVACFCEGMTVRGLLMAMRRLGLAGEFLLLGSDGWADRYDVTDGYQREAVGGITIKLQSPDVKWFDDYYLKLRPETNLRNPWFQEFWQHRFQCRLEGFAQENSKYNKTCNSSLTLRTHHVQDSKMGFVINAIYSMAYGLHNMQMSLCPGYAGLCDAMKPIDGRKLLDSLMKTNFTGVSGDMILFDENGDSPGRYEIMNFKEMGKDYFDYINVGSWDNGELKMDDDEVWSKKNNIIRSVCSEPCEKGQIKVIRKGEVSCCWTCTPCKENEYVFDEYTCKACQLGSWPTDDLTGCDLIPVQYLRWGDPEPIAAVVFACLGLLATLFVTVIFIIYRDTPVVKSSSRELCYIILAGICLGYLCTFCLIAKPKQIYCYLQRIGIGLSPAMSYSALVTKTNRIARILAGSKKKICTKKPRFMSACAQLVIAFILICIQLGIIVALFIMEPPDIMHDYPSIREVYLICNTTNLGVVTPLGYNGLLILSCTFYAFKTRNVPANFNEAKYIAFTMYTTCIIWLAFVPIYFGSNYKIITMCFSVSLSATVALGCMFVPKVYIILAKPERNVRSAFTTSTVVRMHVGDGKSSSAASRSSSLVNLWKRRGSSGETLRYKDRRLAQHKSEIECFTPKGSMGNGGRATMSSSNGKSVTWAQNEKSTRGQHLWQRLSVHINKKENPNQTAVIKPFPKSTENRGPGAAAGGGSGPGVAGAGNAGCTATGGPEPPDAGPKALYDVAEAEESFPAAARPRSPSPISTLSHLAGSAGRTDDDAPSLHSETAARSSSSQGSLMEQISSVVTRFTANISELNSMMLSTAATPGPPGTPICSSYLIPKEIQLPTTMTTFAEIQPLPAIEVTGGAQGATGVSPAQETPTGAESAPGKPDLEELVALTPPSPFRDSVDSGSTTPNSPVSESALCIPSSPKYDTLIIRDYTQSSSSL

Question: How did the Activity turn out when C[C@@H]1CN(c2ccccc2C#N)C(=O)c2cc(COc3ccc(Cl)cn3)nn21 was run?
Answer: The Activity was “Active”.

Question: Which Activity does the source give for C[C@@H]1CN(c2ccccc2F)C(=O)c2cc(COc3ccc(Cl)cn3)nn21 here?
Answer: Its Activity is “Active”.

Question: For Cc1ccc(N2C[C@@H](C)n3nc(COc4ccc(Cl)cn4)cc3C2=O)cc1, which Activity is on record?
Answer: Its Activity is “Active”.

Question: COc1ccc(N2C[C@@H](C)n3nc(COc4ccc(Cl)cn4)cc3C2=O)cc1 was tested. Which Activity did it give?
Answer: Its Activity is “Active”.

Question: For C[C@@H]1CN(c2ccc(F)cn2)C(=O)c2cc(COc3ccc(Cl)cn3)nn21, which Activity is on record?
Answer: The Activity was “Active”.

Question: For COc1cccc(N2C[C@@H](C)n3nc(COc4ccc(Cl)cn4)cc3C2=O)c1, which Activity is on record?
Answer: The Activity was “Active”.

Question: C[C@@H]1CN(c2c(F)cccc2F)C(=O)c2cc(COc3ccc(Cl)cn3)nn21 was tested. Which Activity did it give?
Answer: The Activity was “Active”.

Question: For Cc1ccc(OCc2cc3n(n2)[C@H](C)CN(c2ccc(F)cc2)C3=O)cc1, which Activity is on record?
Answer: Its Activity is “Active”.

Question: How did the Activity turn out when C[C@@H]1CN(c2cccc(F)c2F)C(=O)c2cc(COc3ccc(Cl)cn3)nn21 was run?
Answer: The Activity was “Active”.

Question: For C[C@@H]1CN(c2ccc(F)cc2F)C(=O)c2cc(COc3ccc(Cl)cn3)nn21, which Activity is on record?
Answer: Its Activity is “Active”.

Question: How did the Activity turn out when CCc1ccc(OCc2cc3n(n2)[C@H](C)CN(c2ccc(F)cc2)C3=O)cc1 was run?
Answer: Its Activity is “Active”.

The compounds below were run against Metabotropic glutamate receptor 3 (Rattus norvegicus, UniProt P31422) (assay: Negative allosteric modulation of rat mGlu3 receptor assessed as calcium mobilization by cell based fluorescence assay).
Assay type: functional
How it was run: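 Cell line stably expressing rat mGlu3 with the promiscuous G-protein Gα15. Calcium mobilization with fluorescence read-out, inhibition of the glutamate response. Full concentration-response curves, top concentration 30 μM. % Glu Max is the response with 30 μM test compound as a percentage of the maximal response to 100 μM glutamate. Values averaged over n-3.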

Sequence of Metabotropic glutamate receptor 3 (P31422 whole entry): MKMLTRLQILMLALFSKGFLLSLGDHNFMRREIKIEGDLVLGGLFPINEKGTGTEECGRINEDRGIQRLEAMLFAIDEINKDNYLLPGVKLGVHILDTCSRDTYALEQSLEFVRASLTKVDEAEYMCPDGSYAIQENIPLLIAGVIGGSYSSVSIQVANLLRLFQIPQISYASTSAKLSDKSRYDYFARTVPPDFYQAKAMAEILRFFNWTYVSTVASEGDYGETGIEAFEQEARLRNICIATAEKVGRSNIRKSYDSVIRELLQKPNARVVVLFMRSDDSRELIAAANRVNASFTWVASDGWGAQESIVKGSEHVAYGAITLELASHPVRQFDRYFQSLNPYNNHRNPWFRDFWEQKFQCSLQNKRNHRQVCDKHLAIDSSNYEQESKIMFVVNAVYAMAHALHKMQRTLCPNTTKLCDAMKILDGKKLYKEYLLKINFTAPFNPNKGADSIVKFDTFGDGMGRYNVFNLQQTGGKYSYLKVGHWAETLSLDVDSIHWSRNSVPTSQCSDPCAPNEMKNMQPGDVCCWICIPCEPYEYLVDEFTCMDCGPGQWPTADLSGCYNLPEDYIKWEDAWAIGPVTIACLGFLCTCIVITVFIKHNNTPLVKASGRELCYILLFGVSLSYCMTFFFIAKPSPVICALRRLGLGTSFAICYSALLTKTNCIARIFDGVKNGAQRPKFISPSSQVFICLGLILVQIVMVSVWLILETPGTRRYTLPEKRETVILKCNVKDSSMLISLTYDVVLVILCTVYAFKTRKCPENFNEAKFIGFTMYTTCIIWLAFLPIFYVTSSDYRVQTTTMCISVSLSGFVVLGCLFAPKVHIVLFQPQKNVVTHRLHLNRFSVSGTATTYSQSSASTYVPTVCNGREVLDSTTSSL

Question: How did the pIC50 turn out when C[C@@H]1CN(c2ccccc2C#N)C(=O)c2cc(COc3ccc(Cl)cn3)nn21 was run?
Answer: The pIC50 was 6.37.

Question: With C[C@@H]1CN(c2ccccc2F)C(=O)c2cc(COc3ccc(Cl)cn3)nn21 as the compound, how does the pIC50 read?
Answer: The pIC50 was 6.65.

Question: Cc1ccc(N2C[C@@H](C)n3nc(COc4ccc(Cl)cn4)cc3C2=O)cc1 was tested. Which pIC50 did it give?
Answer: Its pIC50 is 6.39.

Question: With COc1ccc(N2C[C@@H](C)n3nc(COc4ccc(Cl)cn4)cc3C2=O)cc1 as the compound, how does the pIC50 read?
Answer: Its pIC50 is 6.36.

Question: With C[C@@H]1CN(c2ccc(F)cn2)C(=O)c2cc(COc3ccc(Cl)cn3)nn21 as the compound, how does the pIC50 read?
Answer: The pIC50 was 6.59.

Question: COc1cccc(N2C[C@@H](C)n3nc(COc4ccc(Cl)cn4)cc3C2=O)c1 was tested. Which pIC50 did it give?
Answer: The pIC50 was 6.50.

Question: With C[C@@H]1CN(c2c(F)cccc2F)C(=O)c2cc(COc3ccc(Cl)cn3)nn21 as the compound, how does the pIC50 read?
Answer: The pIC50 was 6.65.

Question: With Cc1ccc(OCc2cc3n(n2)[C@H](C)CN(c2ccc(F)cc2)C3=O)cc1 as the compound, how does the pIC50 read?
Answer: Its pIC50 is 5.92.

Question: C[C@@H]1CN(c2cccc(F)c2F)C(=O)c2cc(COc3ccc(Cl)cn3)nn21 was tested. Which pIC50 did it give?
Answer: Its pIC50 is 6.07.

Question: C[C@@H]1CN(c2ccc(F)cc2F)C(=O)c2cc(COc3ccc(Cl)cn3)nn21 was tested. Which pIC50 did it give?
Answer: The pIC50 was 6.55.

Question: With CCc1ccc(OCc2cc3n(n2)[C@H](C)CN(c2ccc(F)cc2)C3=O)cc1 as the compound, how does the pIC50 read?
Answer: The pIC50 was 6.08.

The compounds below were run against Metabotropic glutamate receptor 3 (Rattus norvegicus) (UniProt P31422) (assay: Negative allosteric modulation of rat mGlu3 receptor assessed as amplitude response at 30 uM relative to glutamate).
How it was run: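 Calcium mobilization in cell line stably expressing rat mGlu3 with promiscuous Gα15; fluorescence read-out; amplitude of glutamate response with 30 μM test compound expressed as percentage of maximal response (100 μM glutamate); average of n = 3.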

Sequence of Metabotropic glutamate receptor 3 (Rattus norvegicus) (P31422 23-879 limits assumed): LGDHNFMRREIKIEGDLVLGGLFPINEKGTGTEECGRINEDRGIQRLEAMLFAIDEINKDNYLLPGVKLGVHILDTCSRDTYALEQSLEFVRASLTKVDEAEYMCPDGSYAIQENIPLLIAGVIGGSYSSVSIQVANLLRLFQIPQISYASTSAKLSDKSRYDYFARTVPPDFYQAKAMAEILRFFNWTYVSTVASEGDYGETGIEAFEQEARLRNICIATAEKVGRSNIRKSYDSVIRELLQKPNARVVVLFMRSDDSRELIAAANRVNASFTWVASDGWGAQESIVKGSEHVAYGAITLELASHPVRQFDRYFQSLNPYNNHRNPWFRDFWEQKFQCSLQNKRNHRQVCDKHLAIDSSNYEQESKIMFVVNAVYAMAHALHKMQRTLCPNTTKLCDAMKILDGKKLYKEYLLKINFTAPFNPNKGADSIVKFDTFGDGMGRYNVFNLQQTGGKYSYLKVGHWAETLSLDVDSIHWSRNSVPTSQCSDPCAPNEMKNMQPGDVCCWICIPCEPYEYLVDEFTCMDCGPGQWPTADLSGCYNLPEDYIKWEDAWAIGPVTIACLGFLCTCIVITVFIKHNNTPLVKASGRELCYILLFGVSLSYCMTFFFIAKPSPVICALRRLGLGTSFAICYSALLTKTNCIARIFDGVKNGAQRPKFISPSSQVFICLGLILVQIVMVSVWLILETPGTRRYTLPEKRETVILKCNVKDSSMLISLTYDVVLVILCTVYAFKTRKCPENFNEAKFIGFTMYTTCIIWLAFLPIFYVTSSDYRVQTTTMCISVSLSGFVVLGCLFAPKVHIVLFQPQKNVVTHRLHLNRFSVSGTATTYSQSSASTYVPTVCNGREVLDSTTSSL

Question: How did the Activity turn out when C[C@@H]1CN(c2ccccc2C#N)C(=O)c2cc(COc3ccc(Cl)cn3)nn21 was run?
Answer: Its Activity is 1.64%.

Question: For C[C@@H]1CN(c2ccccc2F)C(=O)c2cc(COc3ccc(Cl)cn3)nn21, which Activity is on record?
Answer: The Activity was 1.74%.

Question: Which Activity does the source give for Cc1ccc(N2C[C@@H](C)n3nc(COc4ccc(Cl)cn4)cc3C2=O)cc1 here?
Answer: The Activity was 1.39%.

Question: Which Activity does the source give for COc1ccc(N2C[C@@H](C)n3nc(COc4ccc(Cl)cn4)cc3C2=O)cc1 here?
Answer: Its Activity is 2.07%.

Question: C[C@@H]1CN(c2ccc(F)cn2)C(=O)c2cc(COc3ccc(Cl)cn3)nn21 was tested. Which Activity did it give?
Answer: Its Activity is 2.44%.

Question: For COc1cccc(N2C[C@@H](C)n3nc(COc4ccc(Cl)cn4)cc3C2=O)c1, which Activity is on record?
Answer: The Activity was 2%.

Question: How did the Activity turn out when C[C@@H]1CN(c2c(F)cccc2F)C(=O)c2cc(COc3ccc(Cl)cn3)nn21 was run?
Answer: Its Activity is 2.06%.

Question: Which Activity does the source give for Cc1ccc(OCc2cc3n(n2)[C@H](C)CN(c2ccc(F)cc2)C3=O)cc1 here?
Answer: Its Activity is 1.72%.

Question: With C[C@@H]1CN(c2cccc(F)c2F)C(=O)c2cc(COc3ccc(Cl)cn3)nn21 as the compound, how does the Activity read?
Answer: Its Activity is 0.33%.

Question: With C[C@@H]1CN(c2ccc(F)cc2F)C(=O)c2cc(COc3ccc(Cl)cn3)nn21 as the compound, how does the Activity read?
Answer: Its Activity is 1.34%.

Question: For CCc1ccc(OCc2cc3n(n2)[C@H](C)CN(c2ccc(F)cc2)C3=O)cc1, which Activity is on record?
Answer: The Activity was 2.29%.

What follows are compounds tested against Metabotropic glutamate receptor 5 (Rattus norvegicus, UniProt P31424) (assay: Modulation of rat mGlu5 receptor assessed as calcium mobilization by cell based fluorescence assay).
Assay type: functional
How it was run: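 Calcium mobilization assay with fluorescence read-out in cells expressing mGlu5; full concentration-response curves; % Glu Max is the amplitude of response with 30 μM test compound as a percentage of the maximal response to 100 μM glutamate; values averaged over n-3.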

Sequence of Metabotropic glutamate receptor 5 (P31424 whole entry): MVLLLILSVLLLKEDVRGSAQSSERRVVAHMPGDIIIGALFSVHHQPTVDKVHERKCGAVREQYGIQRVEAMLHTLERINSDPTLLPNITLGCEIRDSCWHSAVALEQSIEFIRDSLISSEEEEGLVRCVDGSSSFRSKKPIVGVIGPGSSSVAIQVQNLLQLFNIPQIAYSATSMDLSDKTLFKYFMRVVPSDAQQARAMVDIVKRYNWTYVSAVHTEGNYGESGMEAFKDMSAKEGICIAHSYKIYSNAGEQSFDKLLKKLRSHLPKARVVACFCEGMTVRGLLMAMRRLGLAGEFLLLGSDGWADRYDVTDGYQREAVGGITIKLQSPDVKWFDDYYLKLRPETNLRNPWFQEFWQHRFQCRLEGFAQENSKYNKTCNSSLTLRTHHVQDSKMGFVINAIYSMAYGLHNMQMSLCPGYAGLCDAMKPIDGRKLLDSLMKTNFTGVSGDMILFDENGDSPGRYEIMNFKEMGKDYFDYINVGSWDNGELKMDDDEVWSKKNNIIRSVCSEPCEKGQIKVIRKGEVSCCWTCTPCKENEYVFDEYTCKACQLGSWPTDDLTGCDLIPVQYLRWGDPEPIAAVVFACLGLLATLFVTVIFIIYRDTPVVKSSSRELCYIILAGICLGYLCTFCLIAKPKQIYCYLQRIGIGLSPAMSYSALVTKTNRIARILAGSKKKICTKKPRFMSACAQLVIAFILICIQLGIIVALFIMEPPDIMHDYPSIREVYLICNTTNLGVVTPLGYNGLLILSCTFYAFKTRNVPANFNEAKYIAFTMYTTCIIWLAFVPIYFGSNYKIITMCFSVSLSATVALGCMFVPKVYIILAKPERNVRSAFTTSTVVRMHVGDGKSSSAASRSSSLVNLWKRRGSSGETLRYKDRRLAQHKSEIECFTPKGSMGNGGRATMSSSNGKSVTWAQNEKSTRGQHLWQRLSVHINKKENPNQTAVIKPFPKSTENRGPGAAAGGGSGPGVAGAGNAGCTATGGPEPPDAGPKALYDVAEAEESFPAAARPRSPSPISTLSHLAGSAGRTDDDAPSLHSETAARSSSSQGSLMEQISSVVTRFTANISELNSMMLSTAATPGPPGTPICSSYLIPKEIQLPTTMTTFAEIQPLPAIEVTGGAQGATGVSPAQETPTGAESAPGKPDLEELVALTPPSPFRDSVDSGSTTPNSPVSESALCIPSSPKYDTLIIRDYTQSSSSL

Question: C[C@@H]1CN(c2ccccc2C#N)C(=O)c2cc(COc3ccc(Cl)cn3)nn21 was tested. Which pEC50 did it give?
Answer: Its pEC50 is 5.30.

Question: With C[C@@H]1CN(c2ccccc2F)C(=O)c2cc(COc3ccc(Cl)cn3)nn21 as the compound, how does the pEC50 read?
Answer: The pEC50 was 5.49.

Question: With Cc1ccc(N2C[C@@H](C)n3nc(COc4ccc(Cl)cn4)cc3C2=O)cc1 as the compound, how does the pEC50 read?
Answer: Its pEC50 is less than 5.00.

Question: How did the pEC50 turn out when COc1ccc(N2C[C@@H](C)n3nc(COc4ccc(Cl)cn4)cc3C2=O)cc1 was run?
Answer: The pEC50 was 5.36.

Question: C[C@@H]1CN(c2ccc(F)cn2)C(=O)c2cc(COc3ccc(Cl)cn3)nn21 was tested. Which pEC50 did it give?
Answer: Its pEC50 is less than 5.00.

Question: With COc1cccc(N2C[C@@H](C)n3nc(COc4ccc(Cl)cn4)cc3C2=O)c1 as the compound, how does the pEC50 read?
Answer: Its pEC50 is 5.29.

Question: C[C@@H]1CN(c2c(F)cccc2F)C(=O)c2cc(COc3ccc(Cl)cn3)nn21 was tested. Which pEC50 did it give?
Answer: The pEC50 was 5.85.

Question: Cc1ccc(OCc2cc3n(n2)[C@H](C)CN(c2ccc(F)cc2)C3=O)cc1 was tested. Which pEC50 did it give?
Answer: The pEC50 was 5.97.

Question: How did the pEC50 turn out when C[C@@H]1CN(c2cccc(F)c2F)C(=O)c2cc(COc3ccc(Cl)cn3)nn21 was run?
Answer: The pEC50 was 5.18.

Question: How did the pEC50 turn out when C[C@@H]1CN(c2ccc(F)cc2F)C(=O)c2cc(COc3ccc(Cl)cn3)nn21 was run?
Answer: Its pEC50 is 5.59.

Question: How did the pEC50 turn out when CCc1ccc(OCc2cc3n(n2)[C@H](C)CN(c2ccc(F)cc2)C3=O)cc1 was run?
Answer: The pEC50 was 5.49.

The compounds below were run against Metabotropic glutamate receptor 5 (Rattus norvegicus) (UniProt P31424) (assay: Modulation of rat mGlu5 receptor assessed as assessed as calcium mobilization at 30 uM by cell based fluorescence assay).
Assay type: functional

Question: With C[C@@H]1CN(c2ccccc2C#N)C(=O)c2cc(COc3ccc(Cl)cn3)nn21 as the compound, how does the Activity read?
Answer: Its Activity is 38.1%.

Question: With C[C@@H]1CN(c2ccccc2F)C(=O)c2cc(COc3ccc(Cl)cn3)nn21 as the compound, how does the Activity read?
Answer: The Activity was 57.3%.

Question: Which Activity does the source give for Cc1ccc(N2C[C@@H](C)n3nc(COc4ccc(Cl)cn4)cc3C2=O)cc1 here?
Answer: Its Activity is 70.8%.

Question: With COc1ccc(N2C[C@@H](C)n3nc(COc4ccc(Cl)cn4)cc3C2=O)cc1 as the compound, how does the Activity read?
Answer: Its Activity is 59.4%.

Question: How did the Activity turn out when C[C@@H]1CN(c2ccc(F)cn2)C(=O)c2cc(COc3ccc(Cl)cn3)nn21 was run?
Answer: The Activity was 47.9%.

Question: How did the Activity turn out when COc1cccc(N2C[C@@H](C)n3nc(COc4ccc(Cl)cn4)cc3C2=O)c1 was run?
Answer: The Activity was 78%.

Question: Which Activity does the source give for C[C@@H]1CN(c2c(F)cccc2F)C(=O)c2cc(COc3ccc(Cl)cn3)nn21 here?
Answer: Its Activity is 40.3%.

Question: Cc1ccc(OCc2cc3n(n2)[C@H](C)CN(c2ccc(F)cc2)C3=O)cc1 was tested. Which Activity did it give?
Answer: Its Activity is 92.5%.

Question: Which Activity does the source give for C[C@@H]1CN(c2cccc(F)c2F)C(=O)c2cc(COc3ccc(Cl)cn3)nn21 here?
Answer: The Activity was 36.1%.

Question: With C[C@@H]1CN(c2ccc(F)cc2F)C(=O)c2cc(COc3ccc(Cl)cn3)nn21 as the compound, how does the Activity read?
Answer: The Activity was 70.8%.

Question: CCc1ccc(OCc2cc3n(n2)[C@H](C)CN(c2ccc(F)cc2)C3=O)cc1 was tested. Which Activity did it give?
Answer: Its Activity is 50.8%.
